The text below walks through data of ChEMBL document CHEMBL1938329, “The discovery of potent, selective, and orally active pyrazoloquinolines as PDE10A inhibitors for the treatment of Schizophrenia” (Bioorg Med Chem Lett, 2012).

Molecules are shown by their SMILES.

Usually Ki stands for a dissociation constant, usually derived from enzyme kinetics or from competition with a known ligand. As usually defined, the inhibition is how much of the control response was suppressed. Read a high inhibition as strong suppression. One may read the AUC(0-t) as the area under the concentration-time curve up to a stated or last time point. A lower AUC(0-t) goes with low exposure. For orientation: IC50 means the concentration that inhibits the measured activity by half. Higher therefore signals weaker potency.

One series deals with Phosphodiesterase 8 (Homo sapiens, UniProt O95263+O60658). The series can be described thus: Inhibition of recombinant human PDE8 using [3H]cAMP as substrate by scintillation proximity assay. It counts as protein assay. A digest of the protocol: (§1)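 Scintillation proximity assay with [³H]cAMP as substrate, measuring hydrolysis of cAMP to AMP by recombinant human PDEs 1–11. Ki values are means of at least two experiments.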
A general note: SPA uses beads or plates that emit light when radiolabelled molecules are held near them.

Another series concerns the target Phosphodiesterase 1 (Homo sapiens, UniProt P54750+Q01064+Q14123). Description: Inhibition of recombinant human PDE1 using [3H]cAMP as substrate by scintillation proximity assay. It counts as protein assay. Summed up: as §1
For series [1], the target named is 5-hydroxytryptamine receptor 7 (Homo sapiens) (UniProt P34969). The series can be described thus: Inhibition of 5HT7 at 10 uM.
Sequence of 5-hydroxytryptamine receptor 7 (Homo sapiens) (P34969 whole entry): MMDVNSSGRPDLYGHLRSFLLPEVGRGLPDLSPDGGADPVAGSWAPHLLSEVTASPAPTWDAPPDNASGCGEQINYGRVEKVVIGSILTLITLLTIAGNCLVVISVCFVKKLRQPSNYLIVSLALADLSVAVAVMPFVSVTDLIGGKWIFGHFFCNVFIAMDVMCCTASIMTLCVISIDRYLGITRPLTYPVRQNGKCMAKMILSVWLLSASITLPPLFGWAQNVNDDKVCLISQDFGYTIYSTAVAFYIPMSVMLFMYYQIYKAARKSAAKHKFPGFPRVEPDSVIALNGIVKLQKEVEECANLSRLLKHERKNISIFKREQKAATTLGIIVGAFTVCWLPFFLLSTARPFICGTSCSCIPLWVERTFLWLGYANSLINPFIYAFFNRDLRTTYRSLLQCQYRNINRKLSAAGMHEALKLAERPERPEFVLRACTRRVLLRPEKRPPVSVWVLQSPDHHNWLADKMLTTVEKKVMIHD
Series [2] is described as follows: AUC (0 to 6 hrs) in rat at 10 mg/kg, po. Further details: time < 6 hr, dose 10 mg/kg, route oral. The settings on record: plasma. The series is classed as ADME, organism-based. Summed up:
(§2)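 Rat cassette-accelerated rapid screen, 10 mg/kg oral. Plasma exposure measured over 0–6 h. Brain drug concentration taken at 6 h. Brain/plasma ratio is brain over plasma drug concentration at 6 h.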

The target of series [3] is Dual 3',5'-cyclic-AMP and -GMP phosphodiesterase 11A (Homo sapiens, UniProt Q9HCR9). Description: Inhibition of recombinant human PDE11 using [3H]cAMP as substrate by scintillation proximity assay. A digest of the protocol:
as §1

Series [4] is described as follows: Plasma protein binding in rat. It counts as ADME, cell-free. Conditions: read-out: PPB (converted).
The target in a further series is Phosphodiesterase 4 (Homo sapiens, UniProt P27815+Q08499+Q07343+Q08493). Description: Inhibition of recombinant human PDE4 using [3H]cAMP as substrate by scintillation proximity assay. The series is classed as protein assay. A digest of the protocol: as §1
The target in the next series is Phosphodiesterase 7 (Homo sapiens, UniProt Q13946+Q9NP56). Description: Inhibition of recombinant human PDE7 using [3H]cAMP as substrate by scintillation proximity assay. The series is classed as protein assay. A digest of the protocol:
as §1

The target of series [5] is cGMP-dependent 3',5'-cyclic phosphodiesterase (Homo sapiens, UniProt O00408). Description: Inhibition of recombinant human PDE2 using [3H]cAMP as substrate by scintillation proximity assay. Summed up: as §1
Sequence of cGMP-dependent 3',5'-cyclic phosphodiesterase (O00408 whole entry): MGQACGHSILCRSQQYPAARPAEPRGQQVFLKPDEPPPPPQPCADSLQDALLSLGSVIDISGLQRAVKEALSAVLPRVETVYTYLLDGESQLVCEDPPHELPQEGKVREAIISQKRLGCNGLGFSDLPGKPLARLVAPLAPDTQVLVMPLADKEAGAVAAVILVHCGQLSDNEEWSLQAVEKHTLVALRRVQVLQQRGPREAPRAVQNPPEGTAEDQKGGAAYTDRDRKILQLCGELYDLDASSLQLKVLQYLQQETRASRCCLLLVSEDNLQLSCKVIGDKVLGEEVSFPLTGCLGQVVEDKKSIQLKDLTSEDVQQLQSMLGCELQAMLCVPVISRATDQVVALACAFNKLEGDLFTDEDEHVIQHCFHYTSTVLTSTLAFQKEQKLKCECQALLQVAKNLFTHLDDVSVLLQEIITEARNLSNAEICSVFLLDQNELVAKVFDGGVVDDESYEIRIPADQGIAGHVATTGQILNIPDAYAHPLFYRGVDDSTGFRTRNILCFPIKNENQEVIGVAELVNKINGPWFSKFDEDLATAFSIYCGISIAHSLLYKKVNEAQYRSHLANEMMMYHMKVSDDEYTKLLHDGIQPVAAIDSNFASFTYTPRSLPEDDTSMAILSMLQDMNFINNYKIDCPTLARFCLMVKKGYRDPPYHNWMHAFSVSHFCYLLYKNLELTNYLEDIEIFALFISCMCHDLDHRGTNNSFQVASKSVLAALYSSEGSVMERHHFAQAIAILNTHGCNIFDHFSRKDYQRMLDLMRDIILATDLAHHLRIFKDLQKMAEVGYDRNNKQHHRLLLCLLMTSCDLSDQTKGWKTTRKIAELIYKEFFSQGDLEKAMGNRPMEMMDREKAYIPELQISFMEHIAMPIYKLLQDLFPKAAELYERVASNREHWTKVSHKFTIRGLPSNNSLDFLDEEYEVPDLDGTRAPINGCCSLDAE
In series [6] the target is cGMP-specific 3',5'-cyclic phosphodiesterase (Homo sapiens, UniProt O76074). Description: Inhibition of recombinant human PDE5A using [3H]cAMP as substrate by scintillation proximity assay. A digest of the protocol: as §1
Another series has as its target Phosphodiesterase 3 (Homo sapiens, UniProt Q14432+Q13370). Description: Inhibition of recombinant human PDE3 using [3H]cAMP as substrate by scintillation proximity assay. It counts as protein assay. Summed up: as §1
Series [7] concerns the target T1, 5-hydroxytryptamine receptor 3A (Homo sapiens) (UniProt P46098).
T1 sequence (whole entry): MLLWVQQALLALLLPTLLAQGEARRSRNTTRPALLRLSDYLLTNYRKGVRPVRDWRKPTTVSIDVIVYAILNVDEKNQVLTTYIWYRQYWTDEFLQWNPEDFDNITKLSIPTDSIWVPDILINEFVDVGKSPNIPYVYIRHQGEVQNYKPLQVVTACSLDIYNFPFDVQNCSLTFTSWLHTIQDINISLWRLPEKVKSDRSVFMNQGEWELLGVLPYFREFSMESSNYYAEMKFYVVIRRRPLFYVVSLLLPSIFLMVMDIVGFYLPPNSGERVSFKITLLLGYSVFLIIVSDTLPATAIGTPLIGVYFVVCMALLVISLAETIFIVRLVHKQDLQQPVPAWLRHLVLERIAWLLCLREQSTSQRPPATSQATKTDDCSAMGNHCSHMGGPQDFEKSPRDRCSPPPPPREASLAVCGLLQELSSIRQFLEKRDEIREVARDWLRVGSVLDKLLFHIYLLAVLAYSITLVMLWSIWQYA
The series can be described thus: Inhibition of 5HT3 at 10 uM.

A short description of series [8]: Ratio of drug level in brain to plasma in rat at 10 mg/kg, po at 6 hrs. It counts as ADME, organism-based. Details: dose 10 mg/kg, route oral. The settings on record: read-out: BPR. Summed up: as §2
Series [9] can be described thus: Drug uptake in rat brain at 10 mg/kg, po after 6 hrs. The series is classed as ADME, organism-based. Further details: dose 10 mg/kg, route oral. Conditions: read-out: Drug uptake. Summed up:
as §2

Series [10] has as its target High affinity cGMP-specific 3',5'-cyclic phosphodiesterase 9A (Homo sapiens, UniProt O76083). Description: Inhibition of recombinant human PDE9 using [3H]cAMP as substrate by scintillation proximity assay. A digest of the protocol:
as §1

Series [11] has as its target 5-hydroxytryptamine receptor 1B (Homo sapiens) (UniProt P28222). Description: Inhibition of 5HT1b at 10 uM.
The target in another series is Phosphodiesterase 6. The series can be described thus: Inhibition of recombinant human PDE6 using [3H]cAMP as substrate by scintillation proximity assay. It counts as protein assay. A digest of the protocol: as §1
Series [12] deals with Casein kinase I isoform delta (Homo sapiens, UniProt P48730). The series can be described thus: Inhibition of CK1delta.
Sequence of Casein kinase I isoform delta (P48730 whole entry, canonical isoform): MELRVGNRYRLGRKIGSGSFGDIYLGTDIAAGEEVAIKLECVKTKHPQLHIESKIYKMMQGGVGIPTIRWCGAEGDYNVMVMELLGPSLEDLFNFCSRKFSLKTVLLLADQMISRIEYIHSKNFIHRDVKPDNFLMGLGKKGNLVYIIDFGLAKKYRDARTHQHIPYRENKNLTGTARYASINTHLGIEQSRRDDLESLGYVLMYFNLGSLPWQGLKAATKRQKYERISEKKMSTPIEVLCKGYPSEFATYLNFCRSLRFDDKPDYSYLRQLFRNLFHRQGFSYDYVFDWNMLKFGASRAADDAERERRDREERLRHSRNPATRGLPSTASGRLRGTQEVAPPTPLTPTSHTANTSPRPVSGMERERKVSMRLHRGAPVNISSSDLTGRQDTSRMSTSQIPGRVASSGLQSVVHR

Sequence of Dual 3',5'-cyclic-AMP and -GMP phosphodiesterase 11A (Q9HCR9 whole entry): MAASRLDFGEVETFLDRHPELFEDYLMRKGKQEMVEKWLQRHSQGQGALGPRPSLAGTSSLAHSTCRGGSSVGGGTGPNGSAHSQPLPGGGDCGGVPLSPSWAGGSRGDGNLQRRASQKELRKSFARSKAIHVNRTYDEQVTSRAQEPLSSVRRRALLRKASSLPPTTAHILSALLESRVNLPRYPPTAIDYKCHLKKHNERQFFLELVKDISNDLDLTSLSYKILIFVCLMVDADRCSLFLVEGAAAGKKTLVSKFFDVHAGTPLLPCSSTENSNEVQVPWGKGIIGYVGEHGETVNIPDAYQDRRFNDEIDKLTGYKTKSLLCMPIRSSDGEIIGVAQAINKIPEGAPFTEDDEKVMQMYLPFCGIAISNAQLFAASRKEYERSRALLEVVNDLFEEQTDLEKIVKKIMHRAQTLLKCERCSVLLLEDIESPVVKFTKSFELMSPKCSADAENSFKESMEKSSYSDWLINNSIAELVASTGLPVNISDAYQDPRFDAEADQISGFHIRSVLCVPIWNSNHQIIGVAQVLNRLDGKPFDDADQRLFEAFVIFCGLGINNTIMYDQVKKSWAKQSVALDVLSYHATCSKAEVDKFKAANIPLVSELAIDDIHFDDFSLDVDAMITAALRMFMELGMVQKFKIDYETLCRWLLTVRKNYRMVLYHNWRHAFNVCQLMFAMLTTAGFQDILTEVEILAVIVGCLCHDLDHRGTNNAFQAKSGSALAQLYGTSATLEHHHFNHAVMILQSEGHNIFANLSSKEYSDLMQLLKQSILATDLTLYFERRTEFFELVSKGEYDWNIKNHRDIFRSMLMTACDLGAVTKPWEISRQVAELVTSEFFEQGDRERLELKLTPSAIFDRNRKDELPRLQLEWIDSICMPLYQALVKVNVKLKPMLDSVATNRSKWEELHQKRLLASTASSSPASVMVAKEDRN
Sequence of High affinity cGMP-specific 3',5'-cyclic phosphodiesterase 9A (O76083 whole entry): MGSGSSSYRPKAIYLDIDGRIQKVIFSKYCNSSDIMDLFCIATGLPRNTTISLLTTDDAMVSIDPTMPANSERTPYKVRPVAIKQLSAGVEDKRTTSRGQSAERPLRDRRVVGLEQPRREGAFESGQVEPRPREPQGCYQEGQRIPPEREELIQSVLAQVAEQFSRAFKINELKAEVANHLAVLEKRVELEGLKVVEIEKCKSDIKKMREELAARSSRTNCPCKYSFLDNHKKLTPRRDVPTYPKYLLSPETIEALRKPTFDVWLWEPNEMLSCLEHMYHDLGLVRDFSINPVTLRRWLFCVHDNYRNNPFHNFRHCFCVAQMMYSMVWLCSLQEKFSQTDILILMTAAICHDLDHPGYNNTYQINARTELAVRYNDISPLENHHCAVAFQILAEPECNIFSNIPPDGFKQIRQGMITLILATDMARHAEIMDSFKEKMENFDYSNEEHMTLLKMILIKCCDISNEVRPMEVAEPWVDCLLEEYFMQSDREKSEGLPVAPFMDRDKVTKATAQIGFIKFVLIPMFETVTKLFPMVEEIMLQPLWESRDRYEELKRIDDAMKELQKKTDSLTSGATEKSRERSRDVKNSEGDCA
Sequence of 5-hydroxytryptamine receptor 1B (Homo sapiens) (P28222 whole entry): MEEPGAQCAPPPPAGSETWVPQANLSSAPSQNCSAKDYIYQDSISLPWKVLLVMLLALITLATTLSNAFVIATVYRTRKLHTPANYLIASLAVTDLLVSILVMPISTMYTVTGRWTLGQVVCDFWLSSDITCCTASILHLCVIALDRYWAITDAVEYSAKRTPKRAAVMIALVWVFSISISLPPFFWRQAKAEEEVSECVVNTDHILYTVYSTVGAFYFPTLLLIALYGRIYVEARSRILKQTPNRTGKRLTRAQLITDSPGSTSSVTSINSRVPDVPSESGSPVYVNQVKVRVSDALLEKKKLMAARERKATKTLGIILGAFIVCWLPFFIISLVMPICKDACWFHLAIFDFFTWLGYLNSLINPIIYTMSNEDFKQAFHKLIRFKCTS

`COc1cc(C)c2nc3[nH]nc(C)c3c(N3CCNCC3)c2c1`: the Ki entry at Phosphodiesterase 8 is “>= 770 nM”; at Phosphodiesterase 1, “>= 770 nM”; in series [3] it was at least 0.77 µM; on Phosphodiesterase 4, “>= 770 nM”; at Phosphodiesterase 7 it was “>= 770 nM”; in series [5], at least 0.77 µM. The Ki was above 100 µM in series [6], “>= 770 nM” on Phosphodiesterase 3, at least 0.77 µM in series [10] and “>= 770 nM” at Phosphodiesterase 6. Besides, the inhibition in series [1], in series [7] and in series [11] was 54% in each case. Further, the AUC(0-t) at 6 h in [2] worked out at 3.3 µM·h. Further, the fraction unbound in series [4] is 0.16. Also, the Kp at 6 h in [8] was 1.2. Moreover, the concentration at 6 h in series [9] was determined as 123 ng/g. In [12], inhibition was half-maximal at 0.32 µM (IC50).
